MrgX1 agonist: agonists of human MrgX1 receptor. Q96LB2. MrgX1-HEK293 cells, Fluo-4 calcium fluorescence, agonist mode; hits give high values. B-score at 10 µM. actives 0.44% (n = 310,000). AID 588627;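 active means calcium response B-score plate-corrected fluorescence ratio at least 3 library SD, with starting fluorescence B-score inside 5 SD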
Target sequence (Q96LB2 whole entry, looked up): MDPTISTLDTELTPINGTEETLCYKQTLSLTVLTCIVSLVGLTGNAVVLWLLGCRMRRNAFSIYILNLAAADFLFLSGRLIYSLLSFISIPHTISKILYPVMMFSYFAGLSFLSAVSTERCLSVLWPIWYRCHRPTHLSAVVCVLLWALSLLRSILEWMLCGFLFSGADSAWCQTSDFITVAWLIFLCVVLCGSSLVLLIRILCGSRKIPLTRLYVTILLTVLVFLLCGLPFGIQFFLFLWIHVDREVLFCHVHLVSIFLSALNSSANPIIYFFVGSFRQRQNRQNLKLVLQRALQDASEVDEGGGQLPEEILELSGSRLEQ
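System: HEK293 cells stably expressing human MrgX1 receptor; Dosing: test compound in the initial addition of three; Schedule: overnight plating, then 30 min 37 °C plus 30 min room-temperature dye loading; Detection: kinetic calcium dye fluorescence, Fluo-4 NW; Controls: per-plate positive and negative controls for Z′ factor.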
RGS4 pot: potentiators or activators of RGS4; actives 0.92% (n = 310,000); HEK293 M3R/inducible RGS4, carbachol calcium flux Fluo4; hits give low values; AID 463111; B-score at 10 µM;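 active means B-score of the integrated calcium signal more than 4 SD below the library mean, with starting fluorescence not abnormally high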;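 further: negative B-score means reduced calcium response which marks RGS4 activation or potentiation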
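Assay system: Inducible-RGS4 HEK293 cells carrying M3 receptor | Schedule: Compound preincubation 20 min at room temperature before agonist | Signal: Kinetic calcium fluorescence imaging with Fluo4-AM dye, 2 µM | Read-out basis: B score from integrated fluorescence ratio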
MrgX1 antag: blocks BAM8-22 activation of human MrgX1 receptor; B-score at 10 µM; actives 1.3% (n = 310,000); MRGX1-HEK293 calcium flux, Fluo-4, BAM8-22 antagonism; hits give low values; Q96LB2; AID 588676;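 active means calcium-response B-score plate-corrected more than 3 library SD below zero, starting fluorescence within 5 deviations, no agonist response on first addition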;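 further: peak minus trough fluorescence over baseline after final BAM8-22 challenge near maximal dose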
MrgX1 allo act: allosterically activates human MrgX1 receptor signaling | Q96LB2 | MrgX1-HEK293, Fluo-4 calcium flux, FDSS; hits give high values | B-score at 10 µM | actives 0.63% (n = 310,000) | AID 588675;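 active means plate-corrected calcium response at least 3 library SD above typical, normal starting fluorescence, not activating the receptor alone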;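 further: compound read alongside a low EC10 to EC30 dose of BAM8-22 agonist; peak minus trough fluorescence over baseline measured at the second addition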
RGS4 block: human RGS4 inhibition. actives 0.45% (n = 310,000). P49798. HEK293 M3R/RGS4 inducible, Fluo-4 calcium flux; hits give high values; triggered by carbachol at its EC20. AID 463165. B-score at 10 µM;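 active means B-score, a plate-corrected calcium signal, over three deviations above library mean, with baseline fluorescence within five deviations of library mean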;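 further: RGS4 expression induced by doxycycline in cells with stable M3 receptor; B-score is computed from the integrated fluorescence ratio over baseline after carbachol; higher B-score means a larger calcium signal and so more RGS4 inhibition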
Target sequence (P49798 whole entry, looked up): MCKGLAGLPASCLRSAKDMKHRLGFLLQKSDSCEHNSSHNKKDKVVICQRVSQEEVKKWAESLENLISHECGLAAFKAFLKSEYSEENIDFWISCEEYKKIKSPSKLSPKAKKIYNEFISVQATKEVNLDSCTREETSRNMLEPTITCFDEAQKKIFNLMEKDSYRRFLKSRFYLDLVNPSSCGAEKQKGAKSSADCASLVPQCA
MrgX1 ant reconf: human MrgX1 receptor antagonism, re-confirmation screen; shares compounds with MrgX1 antag; MrgX1-HEK293, BAM8-22 calcium flux, Fluo-4; hits give low values; remaining BAM8-22 calcium response % of control (hits give low values), % at 10 µM; actives 19% (n = 2,300);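 active means remaining agonist calcium response no higher than 100% minus 3 SD of agonist-only control wells, with starting fluorescence near control levels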;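 further: agonist BAM8-22 given at a near maximal EC90 to ECmax level; peak minus minimum fluorescence divided by baseline after agonist addition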
HEK293 Ca flux: MrgX1 antagonist counter-screen hit in parental HEK293 cells | actives 2% (n = 4,000) | shares compounds with MrgX1 antag | Fluo-4 calcium fluorescence, FDSS | fluorescence ratio F(max-min)/F0 at 10 µM | AID 624111;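 active means duplicate-averaged calcium fluorescence ratio at least three times the standard deviation of buffer wells, a nonspecific response in parental cells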
HEK293 Ca counter: counter-screen for MrgX1 allosteric activators: effect in parental HEK293 cells; fluorescence ratio F(max-min)/F0 at 10 µM; AID 624114; shares compounds with MrgX1 antag; actives 0.4% (n = 4,000); parental HEK293 calcium flux, Fluo-4 fluorescence ratio; hits give high values;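 active means calcium fluorescence ratio, averaged over duplicates, at least 3 SD of the buffer-well ratio, meaning a nonspecific response in receptor-free cells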;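 further: untransfected parental HEK293 lacking MrgX1 used as counterscreen for MrgX1 allosteric activators; fluorescence change taken during the second addition on a kinetic imager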
HEK293 Ca cntr2: counter-screen for MrgX1 activators: effect in parental HEK293 cells; shares compounds with MrgX1 antag; Fluo-4 calcium fluorescence (FDSS); hits give high values; fluorescence ratio F(max-min)/F0 at 10 µM; actives 8.7% (n = 4,000); AID 624115;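 active means calcium fluorescence ratio at least three times the spread of buffer wells, meaning a non-specific response in parental cells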
Active calls of the source: *; i = inactive; · = no result given. Compounds with a hit are over-represented: about 3.5% of the library has one in this group of screens.

SMILES	MrgX1 agonist	RGS4 pot	MrgX1 antag	MrgX1 allo act	RGS4 block	MrgX1 ant reconf	HEK293 Ca flux	HEK293 Ca counter	HEK293 Ca cntr2
FC(F)(F)c1cccc(NC(=S)NCc2ccccc2)c1	i	i	-5.36*	i	i	i	i	i	57.7*
O=S(=O)(Nc1nc(-c2ccccc2)cs1)c1cccc(C(F)(F)F)c1	i	i	-7.42*	i	i	i	i	i	i
Cn1c(=O)[nH]c(=O)c2c1nc(SCC(=O)O)n2CCCc1ccccc1	i	i	-6.86*	i	i	83.8%*	i	i	i
COc1ccc(C(=O)Nc2nc(C)c(C(=O)N(C)C)s2)cc1OC	i	i	-8.66*	i	i	i	i	i	i
CCOC(=O)c1cncc(C(=O)O)c1	i	i	i	i	i	·	·	·	·
COc1ccc(OC)c2sc(NC(=O)CCSc3ccccc3)nc12	i	i	-8.84*	i	i	i	i	i	i
CC(=O)c1cc2c(cc1NC(=O)CSc1nc3ccccc3[nH]1)OCO2	i	i	-6.58*	i	i	74.7%*	i	i	i
CCN1CNC(=S)N(c2cc(C)ccc2C)C1	i	i	-5.84*	i	i	i	i	i	i
CCc1cccc(C)c1NC(=O)C1=C(C(=O)O)CCCC1	i	i	-7.79*	i	i	i	i	i	i
CCOC(=O)C1=C(C)NC2=C(C(=O)CCC2)C1c1ccc(N(C)C)cc1 (stereo unspecified)	i	i	i	i	i	·	·	·	·
O=C(CCNC(=O)c1ccccc1Cl)Nc1cc(S(=O)(=O)N2CCOCC2)ccc1N1CCCC1	i	i	i	i	i	·	·	·	·
CCN(CC)c1ccc2cc(S(=O)(=O)c3ccc(C)cc3)c(=O)oc2c1	i	i	i	i	i	·	·	·	·
Cc1ccc(S(=O)(=O)NNC(=O)c2ccncc2)cc1[N+](=O)[O-]	i	i	i	i	i	·	·	·	·
CC(C)(C)c1csc(NC(=O)c2ccncc2)n1	i	i	-7.04*	i	i	i	i	i	i
CCOc1ccc(N=C/C=C/c2ccccc2)c(O)c1	i	i	i	i	i	·	·	·	·
Cc1c(C(=O)OCC(=O)N2C(C)CCCC2C)oc2ccccc12 (stereo unspecified)	i	i	i	i	i	·	·	·	·
CCOC(=O)c1ccc(NC(=S)NCCc2ccccc2F)cc1	i	i	-6.21*	i	i	66.8%*	i	i	i
O=C(O)c1c[nH]c2c(C(F)(F)F)cccc2c1=O	i	i	-7.39*	i	i	i	i	i	i
O=C(CN1C2CCC1CC(NC(=O)NC1CCCCC1)C2)NC1CC1 (stereo unspecified)	i	i	-5.54*	i	i	i	i	i	i
O=C1CC(N2CCN(Cc3ccccc3)CC2)C(=O)N1CCc1ccccc1 (stereo unspecified)	i	i	-5.41*	i	i	i	i	i	i
O=c1c2c([N+](=O)[O-])cc([N+](=O)[O-])cc2sn1-c1ccc(Br)cc1	i	·	i	i	·	·	·	·	·
CCCn1c(=O)c2c(nc3n2CCCN3CCc2ccc(OC)c(OC)c2)n(C)c1=O	i	i	-4.76*	i	i	i	i	i	i
CCCN=C1N/C(=C\c2ccco2)C(=O)N1c1ccccc1	i	i	i	i	i	·	·	·	·
CCOC(=O)c1c(CC(C)C)csc1N	i	i	i	i	i	·	·	·	·
CO/N=C/c1cc([N+](=O)[O-])ccc1Sc1ccc(C)cc1	i	i	i	i	i	·	·	·	·
SMILES	MrgX1 agonist	RGS4 pot	MrgX1 antag	MrgX1 allo act	RGS4 block	MrgX1 ant reconf	HEK293 Ca flux	HEK293 Ca counter	HEK293 Ca cntr2
CCOc1ccc(N(CC(=O)NC2CCCCC2)S(=O)(=O)c2c(C)noc2C)cc1	i	i	i	i	i	·	·	·	·
COc1cc(C)c(NC(=S)Nc2ccc(Cl)c(Cl)c2)cc1OC	i	i	-5.28*	i	i	66.4%*	i	i	i
COc1ccc(-c2nn(CCC(=O)O)cc2/C=N/NC(N)=S)cc1	i	i	i	i	i	·	·	·	·
CCn1c(/C=C/c2c(C)[nH]c3ccccc23)nc2ccccc2c1=O	i	i	-5.28*	i	i	i	i	i	i
CCS(=O)(=O)N1CCC(C(=O)Nc2ccc(C(C)=O)cc2)CC1	i	i	i	i	i	·	·	·	·
Cc1ccc(C(=O)NNC(=O)c2cccc(C)c2)cc1	i	i	i	i	i	·	·	·	·
CCN(C(=O)CSc1nc2ccccc2o1)C1CCS(=O)(=O)C1 (stereo unspecified)	i	i	-4.72*	i	i	i	i	i	i
COc1cccc(C(=O)c2c[nH]c(C(=O)NCc3cccs3)c2)c1	i	i	-7.82*	i	i	i	i	i	i
CC1CCCCN1C(=O)C(=O)c1cn(CC(=O)N2CCCCCC2)c2ccccc12 (stereo unspecified)	i	i	i	i	i	·	·	·	·
CCCSc1cc(N2CCCC2)nc(-c2ccccc2)n1	i	i	-5.7*	i	i	i	i	i	i
Cc1[nH]c(=O)[nH]c(=O)c1CSCC(=O)OCC(=O)c1ccc(Br)cc1	i	i	i	i	i	·	·	·	·
COC(=O)c1ccccc1NC(=O)CSc1ncn[nH]1	i	i	i	i	i	·	·	·	·
CCOC(=O)COc1ccc2c(c1)C(=O)CC1(CCCCC1)O2	i	i	-7.59*	i	i	i	i	i	i
CCSc1nc2sc3c(c2c(=O)n1CC)CC(C)(C)OC3	i	i	-7.06*	i	i	i	i	i	i
C=CCn1c(O)c(CN2CCOCC2)c(C)c(C#N)c1=O	i	i	-6.41*	i	i	i	i	i	i
COc1ccc(-c2cc(C(F)(F)F)n3ncc(C(=O)NCc4ccco4)c3n2)cc1	i	i	i	i	i	·	·	·	·

Bioassay records (PubChem)
